# Tests used:
# [1] = In vitro inhibitory concentration required to inhibit LPS-induced nitric oxide production in J774A.1 cells; assay type: functional, cell-based; conditions: Mus musculus, J774.A1
# Procedure, shortened: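 Murine J774A.1 macrophages were plated at ~10^5/ml and stimulated with 10 ng/ml LPS. Serially diluted compounds were added at the same time, with polymyxin B as reference, and cells were incubated for 16 h. Nitrite in the supernatant was measured by Griess reaction (15 min, room temperature, dark; A535) against a sodium nitrite standard curve. IC50 was taken from dose-response. Viability was checked in parallel by XTT.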
# Lipopolysaccharide (LPS) [2] = assay: Effective dose required for binding to lipopolysaccharide using Fluorescence Displacement Assay
# Procedure, shortened: (§1)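 BODIPY-TR-cadaverine displacement from LPS. Compounds from 5 mM DMSO stocks were serially diluted two-fold in 50 mM Tris pH 7.4 down to 0.596 nM final. An LPS/probe mixture was added and end-point fluorescence was read at 620 nm; probe de-quenching reports binding. ED50 was computed from displacement curves, with polymyxin B as the reference on every plate.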
# Homo sapiens = species: Homo sapiens; assay: Inhibitory concentration required to inhibit LPS-induced TNF-alpha production in ex vivo human whole blood assay; assay type: functional, organism-based
# Procedure, shortened: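 Fresh EDTA-anticoagulated whole blood from healthy volunteers was mixed with an equal volume of 20 ng/ml E. coli O111:B4 LPS plus graded compound concentrations diluted in saline and incubated for 4 h. TNF-α was quantified by a multiplexed flow-cytometric cytokine bead array against recombinant cytokine standards. IC50 was derived from dose-response.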
# Lipopolysaccharide (LPS) [3] = assay: Effective dose required for binding to lipopolysaccharide using Fluorescence Displacement Assay; Range is ~1-2 uM; procedure, shortened: as §1
# Mus musculus [4] = assay: Protection of LPS-induced lethality in mice was determined after administration of 0 ug and activity expressed as dead/total (5/5); assay type: functional
# Mus musculus [5] = assay: Protection of LPS-induced lethality in mice was determined after administration of 10 ug and activity expressed as dead/total (5/5); assay type: functional
# Mus musculus [6] = assay: Protection of LPS-induced lethality in mice was determined after administration of 50 ug and activity expressed as dead/total (5/5); assay type: functional
# Mus musculus [7] = assay: Protection of LPS-induced lethality in mice was determined after administration of 100 ug and activity expressed as dead/total (4/5); assay type: functional
# Mus musculus [8] = assay: Protection of LPS-induced lethality in mice was determined after administration of 200 ug and activity expressed as dead/total (1/5); assay type: functional
# Mus musculus [9] = assay: Protection of LPS-induced lethality in mice was determined after administration of 50 ug and activity expressed as dead/total (2/5); assay type: functional
# Mus musculus [10] = assay: Protection of LPS-induced lethality in mice was determined after administration of 100 ug and activity expressed as dead/total (0/5); assay type: functional
# Mus musculus [11] = assay: Protection of LPS-induced lethality in mice was determined after administration of 200 ug and activity expressed as dead/total (0/5); assay type: functional
# Mus musculus [12] = assay: Protection of LPS-induced lethality in mice sensitized by D-galactosamine was determined after 200 ug administered ip at 0 hour and activity expressed as dead/total (0/5); assay type: functional
# Mus musculus [13] = assay: Protection of LPS-induced lethality in mice sensitized by D-galactosamine was determined after 200 ug administered ip at 1 hour and activity expressed as dead/total (5/5); assay type: functional
# Mus musculus [14] = assay: Protection of LPS-induced lethality in mice sensitized by D-galactosamine was determined after 200 ug administered ip at 2 hour and activity expressed as dead/total (4/5); assay type: functional
# Mus musculus [15] = assay: Protection of LPS-induced lethality in mice sensitized by D-galactosamine was determined after 200 ug administered ip at -2 hour and activity expressed as dead/total (0/5); assay type: functional
# Mus musculus [16] = assay: Protection of LPS-induced lethality in mice sensitized by D-galactosamine was determined after 200 ug administered ip at -4 hour and activity expressed as dead/total (1/5); assay type: functional
# Mus musculus [17] = assay: Protection of LPS-induced lethality in mice sensitized by D-galactosamine was determined after 200 ug administered ip at -6 hour and activity expressed as dead/total (1/5); assay type: functional
# Lipopolysaccharide (LPS) [18] = assay: Dissociation constant against lipopolysaccharide
# Procedure, shortened: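 Isothermal titration calorimetry at 37 °C in 50 mM Tris pH 7.4, ligand and LPS in the same buffer. E. coli O111:B4 LPS was titrated in 35 injections at 360 s intervals into the cell holding the acylhomospermine, with stirring at 310 rpm. Controls injected LPS into buffer. KD was obtained from fitting the binding isotherm.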
# Mus musculus [19] = assay: Protection of LPS-induced lethality in mice was determined after administration of 100 ug and activity expressed as dead/total (2/5); assay type: functional
# Mus musculus [20] = assay: Protection of LPS-induced lethality in mice was determined after administration of 500 ug and activity expressed as dead/total (4/5); assay type: functional
# Mus musculus [21] = assay: Protection of LPS-induced lethality in mice was determined after administration of 50 ug and activity expressed as dead/total (4/5); assay type: functional
Compound,IC50 [1] [µM],ED50 (Lipopolysaccharide (LPS) [2]) [µM],IC50 (Homo sapiens) [µM],ED50 (Lipopolysaccharide (LPS) [3]) [µM],further results
CCCCCCCCCCCCCCC(=O)NCCCNCCCNCCCCNCCCN,3.69,1.35,2.27,–,–
CCCCCCCCCCCCCCC(=O)NCCCNCCCNCCCCNCCCNCCCNC(=O)CCCCCCCCCCCCCC,10.1,8.67,63.1,–,–
CCCCCCCCC(=O)NCCCNCCCNCCCCNCCCNCCCNC(=O)CCCCCCCC,2.05,0.33,4.88,–,Dead (Mus musculus [4]): 5; Dead (Mus musculus [5]): 5; Dead (Mus musculus [6]): 5; Dead (Mus musculus [7]): 4; Dead (Mus musculus [8]): 1
CCCCCCCCC(=O)NCCCN(CCCN(CCCCN(CCCNC(=O)OC(C)(C)C)C(=O)OC(C)(C)C)C(=O)OC(C)(C)C)C(=O)OC(C)(C)C,–,–,–,< 2,–
CC(C)(C)OC(=O)NCCCN(CCCCN(CCCN(CCCN)C(=O)OC(C)(C)C)C(=O)OC(C)(C)C)C(=O)OC(C)(C)C,–,–,–,< 2,–
CCCCCCCCCCCCCCCCC(=O)NCCCNCCCNCCCCNCCCN,4.22,1.37,1.91,–,Dead (Mus musculus [4]): 5; Dead (Mus musculus [5]): 5; Dead (Mus musculus [9]): 2; Dead (Mus musculus [10]): 0; Dead (Mus musculus [11]): 0; Dead (Mus musculus [12]): 0; Dead (Mus musculus [13]): 5; Dead (Mus musculus [14]): 4; Dead (Mus musculus [15]): 0; Dead (Mus musculus [16]): 1; Dead (Mus musculus [17]): 1; Kd (Lipopolysaccharide (LPS) [18]): 1.21 µM
CCCCCCCCCC(=O)NCCCNCCCNCCCCNCCCNCCCNC(=O)CCCCCCCCC,1.47,0.76,10,–,–
CCCCCCCCCCCCCCCCCCC(=O)NCCCNCCCNCCCCNCCCNCCCNC(=O)CCCCCCCCCCCCCCCCCC,13.9,66.7,120,–,–
CCCCCCCCCCCCCCCCCCC(=O)NCCCNCCCNCCCCNCCCN,4.35,2.44,2.31,–,–
CCCCCCCCCCCC(=O)NCCCNCCCNCCCCNCCCNCCCNC(=O)CCCCCCCCCCC,1.44,6.87,9.19,–,Dead (Mus musculus [4]): 5; Dead (Mus musculus [19]): 2; Dead (Mus musculus [8]): 1; Dead (Mus musculus [20]): 4; Dead (Mus musculus [21]): 4
POLYMYXIN B,–,1.2,–,–,–
CCCCCCCCC(=O)NCCCNCCCNCCCCNCCCN,52.5,0.92,31.1,–,–

# More lines, main results first:
IC50 [1] [µM],ED50 (Lipopolysaccharide (LPS) [2]) [µM],IC50 (Homo sapiens) [µM],ED50 (Lipopolysaccharide (LPS) [3]) [µM],Compound,further results
171,107,36.6,–,CC(=O)NCCCNCCCNCCCCNCCCN,–
23.5,1.08,16.5,–,CCCCCCCCCC(=O)NCCCNCCCNCCCCNCCCN,–
–,–,–,< 2,NCCCNCCCCNCCCN,–
–,–,–,< 2,CC(=O)NCCCN(CCCN(CCCCN(CCCNC(=O)OC(C)(C)C)C(=O)OC(C)(C)C)C(=O)OC(C)(C)C)C(=O)OC(C)(C)C,–
14.2,52.5,37.1,–,CCCCCCCCCCCCCCCCC(=O)NCCCNCCCNCCCCNCCCNCCCNC(=O)CCCCCCCCCCCCCCCC,–
–,–,–,< 2,CCCCCCCCCCCCCCCCC(=O)NCCCN(CCCN(CCCCN(CCCNC(=O)OC(C)(C)C)C(=O)OC(C)(C)C)C(=O)OC(C)(C)C)C(=O)OC(C)(C)C,–
–,–,–,< 2,CCCCCCCCCC(=O)NCCCN(CCCN(CCCCN(CCCNC(=O)OC(C)(C)C)C(=O)OC(C)(C)C)C(=O)OC(C)(C)C)C(=O)OC(C)(C)C,–
–,–,–,< 2,CCCCCCCCCCCCCCC(=O)NCCCN(CCCN(CCCCN(CCCNC(=O)OC(C)(C)C)C(=O)OC(C)(C)C)C(=O)OC(C)(C)C)C(=O)OC(C)(C)C,–
–,–,–,< 2,CCCCCCCCCCCCCCCCCCC(=O)NCCCN(CCCN(CCCCN(CCCNC(=O)OC(C)(C)C)C(=O)OC(C)(C)C)C(=O)OC(C)(C)C)C(=O)OC(C)(C)C,–

# — ChEMBL document CHEMBL1145213, “Lipopolysaccharide sequestrants: structural correlates of activity and toxicity in novel acylhomospermines” (J Med Chem, 2005)
